In paper PMC3338887 (Journal of Natural Products, 2012):
“Also recorded” adds a separate entry of the source.

Assays:
C. albicans DAY185 = test: C. albicans growth inhibition / cell viability; format: cell-based, Candida albicans; details: for MIC: Candida albicans, DAY185, 48 h, read-out: MIC of growth inhibition
[1] = test system: C. albicans DAY185 hyphae formation; test: Hyphae formation assay; format: cell-based, Candida albicans; details: for network of hyphal growth versus vehicle control: 50 μM, 6 h incubation, Figure 3; for germ tube and hyphae formation by 6 h: 6 h post inoculation; for germ tube and hyphae formation by 6 h / hyphae at 24 h: versus vehicle-treated cells; for hyphae at 24 h: 24 h post inoculation; for C. albicans hyphae formation / hyphal morphogenesis: phase contrast microscopy
In short: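 DAY185 grown overnight in BHI at 37 °C, pelleted, washed and resuspended in PBS pH 7.4. Seeded at 1×10^6 cells/well for 1 h at 37 °C, then washed twice with PBS to remove non-adherent cells. RPMI 1640 with 2% glucose plus test compound (50 μM), farnesol (50 μM) or DMSO vehicle (1% by vol.) added. Incubated at 37 °C; phase-contrast microscopy (×200) at 2.5, 6 and 24 h.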

[2] = several organic solvents; cited from earlier work
[3] = test system: C. albicans DAY185 biofilm formation; test: Biofilm time of addition assay; format: cell-based, Candida albicans; details: conclusion from the time-of-addition study
MIA PaCa-2 cells = test: Mammalian cell cytotoxicity assay; format: cell-based, human; details: MIA PaCa-2 cell line, 24 h, MTT
[4] = Stability in organic solvents; format: physicochemical; details: MeOH and varying H2O-MeOH mixtures, CHCl3, CH2Cl2, EtOAc

CC1(C)C=Cc2c(ccc3c2NC(=O)[C@@]32C[C@@]34NC(=O)[C@]5(CCCN5C3=O)C[C@H]4C2(C)C)O1 [Compound 2, notoamide B]
MIC (C. albicans DAY185): > 200 µM

C/C=C/C=C/C=C/[C@H]1C[C@@H](O)CC(=O)[C@@H]1C [Compound 15, waikialide A]
MIC (C. albicans DAY185): > 200 µM
network of hyphal growth versus vehicle control [1]: significantly reduced or absent from nearly all cells
germ tube and hyphae formation by 6 h [1]: did not form germ tubes or hyphae by 6 h
hyphae at 24 h [1]: severely truncated hyphae
C. albicans hyphae formation / hyphal morphogenesis [1]: inhibited C. albicans hyphae formation in a dose dependent manner

CC1(C)C=Cc2c(ccc3c2[N+]([O-])=C2C(C)(C)[C@@H]4CC56CCCN5C(=O)[C@]4(NC6=O)[C@H]4N5C(=O)[C@@]67CCCN6C(=O)[C@@]56[C@H](c5c(n(O)c8c9c(ccc58)OC(C)(C)C=C9)C(C)(C)[C@@H]6C7)[C@]234)O1 [Compound 17, stephacidin B]
stability in organic solvents [2]: degrade in several organic solvents

CC1(C)C=Cc2c(ccc3c2NC(=O)[C@@]32[C@H](O)[C@@]34NC(=O)[C@]5(CCCN5C3=O)C[C@H]4C2(C)C)O1 [Compound 3, sclerotiamide]
MIC (C. albicans DAY185): > 200 µM

C/C=C/C=C/C=C/[C@H]1C[C@@H](O)C[C@@H](O)[C@@H]1C [Compound 16, waikialide B]
MIC (C. albicans DAY185): > 200 µM

CC1(C)C=Cc2c(ccc3c2[N+]([O-])=C2C(C)(C)[C@@H]4C[C@]56CCCN5C(=O)[C@]4(NC6=O)[C@H]4N5C(=O)[C@@]67CCCN6C(=O)[C@@]56[C@H](c5c([nH]c8c9c(ccc58)OC(C)(C)C=C9)C(C)(C)[C@@H]6C7)[C@]234)O1 [Compound 1, waikialoid A]
effect on preformed biofilms [3]: ineffective at disrupting preformed biofilms; also recorded: likely not effective at inhibiting or disrupting preformed biofilms
not toxic to mammalian (human) cells at concentrations up to (MIA PaCa-2 cells): > 200 µM
stability in solvents [4]: very stable for days
MIC (C. albicans DAY185): > 200 µM
network of hyphal growth versus vehicle control [1]: significantly reduced or absent from nearly all cells
germ tube and hyphae formation by 6 h [1]: did not form germ tubes or hyphae by 6 h
hyphae at 24 h [1]: severely truncated hyphae
C. albicans hyphae formation / hyphal morphogenesis [1]: inhibited C. albicans hyphal morphogenesis; also recorded: inhibited C. albicans hyphae formation in a dose dependent manner

CC1(C)C=Cc2c(ccc3c2[N+]([O-])=C2C(C)(C)[C@@H]4C[C@]56CCCN5C(=O)[C@]4(NC6=O)[C@H]4N5C(=O)[C@@]67CCCN6C(=O)[C@@]56[C@@H]([C@]234)[C@]2(O)C(=[N+]([O-])c3c2ccc2c3C=CC(C)(C)O2)C(C)(C)[C@@H]6C7)O1 [Compound 14, waikialoid B]
MIC (C. albicans DAY185): > 200 µM

CC1(C)C=Cc2c(ccc3c4c([nH]c23)C(C)(C)[C@@H]2C[C@]35CCCN3C(=O)[C@@]2(C4)NC5=O)O1 [Compound 6, stephacidin A]
MIC (C. albicans DAY185): > 200 µM

CC1(C)C=Cc2c(ccc3c4c([nH]c23)C(C)(C)[C@@H]2C[C@]35CCCN3C(=O)[C@]2(NC5=O)[C@H]4O)O1 [Compound 5, notoamide R]
MIC (C. albicans DAY185): > 200 µM

CC1(C)C=Cc2c(ccc3c2[N+]([O-])=C2C3=C[C@@]34NC(=O)[C@]5(CCCN5C3=O)C[C@H]4C2(C)C)O1 [Compound 7, CJ-17665]
MIC (C. albicans DAY185): > 200 µM

CC(C)=CCC/C(C)=C/CC/C(C)=C/CO [farnesol, reference compound]
MIC (C. albicans DAY185): > 200 µM
effect on C. albicans cell survival (C. albicans DAY185; positive control): did not impede cell survival
network of hyphal growth versus vehicle control [1]: significantly reduced or absent from nearly all cells
